Measured values as given in ChEMBL document CHEMBL1157793, “Synthesis and antitumor activity of 1,5-disubstituted 1,2,4-triazoles as cis-restricted combretastatin analogues” (J Med Chem, 2010).

Tests used:
HeLa = assay: Antiproliferative activity against human HeLa cells after 72 hrs by MTT assay; format: functional, cell-based
A549 = assay: Antiproliferative activity against human A549 cells after 72 hrs by MTT assay; format: functional, cell-based; conditions: A549, 72 h
HL-60 = assay: Antiproliferative activity against human HL60 cells after 72 hrs by MTT assay; format: functional, cell-based; conditions: HL-60, 72 h
Jurkat = assay: Antiproliferative activity against human Jurkat cells after 72 hrs by MTT assay; format: functional, cell-based
Outline: (§1)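 Cells seeded at 8×10^3 per well (Jurkat, HL-60, K562 in RPMI-1640; MCF7, A549, HeLa in DMEM; all with 10% FBS, penicillin/streptomycin), incubated 18 h at 37 °C, 5% CO2, then exposed to compound at varying concentrations in complete medium for 72 h.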

K562 = assay: Antiproliferative activity against human K562 cells after 72 hrs by MTT assay; format: functional, cell-based; conditions: K562, 72 h; outline: as §1
MCF7 = assay: Antiproliferative activity against human MCF7 cells after 72 hrs by MTT assay; format: functional, cell-based; conditions: MCF7, 72 h
Bos taurus = organism: Bos taurus; assay: Displacement of [3H]colchicine from bovine tubulin at 1 uM
Outline: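 [3H]Colchicine binding inhibition measured with reaction mixtures of 1 µM tubulin, 5 µM [3H]colchicine and 1 µM test compound.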

[1] = Inhibition of bovine brain tubulin polymerization after 20 mins by turbidimetry; parameters: species or system Bos taurus
Outline: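 Bovine brain tubulin (10 µM) preincubated with varying compound concentrations in glutamate buffer at 30 °C, chilled to 0 °C, 0.4 mM GTP added, then warmed to 30 °C in spectrophotometer; assembly followed by turbidity at 350 nm.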

| Compound | IC50 (HeLa) | IC50 (A549) | IC50 (HL-60) | IC50 (Jurkat) | IC50 (K562) | IC50 (MCF7) | Activity (Bos taurus) | IC50 [1] |
| --- | --- | --- | --- | --- | --- | --- | --- | --- |
| COc1cc(-n2ncnc2-c2cccc(F)c2)cc(OC)c1OC | > 10 µM | > 10 µM | > 10 µM | > 10 µM | > 10 µM | > 10 µM | – | – |
| COc1ccc(/C=C\c2cc(OC)c(OC)c(OC)c2)cc1O [COMBRETASTATIN A4] | – | – | – | 0.005 µM | 0.005 µM | – | 87% | – |
| COc1cc(-n2ncnc2-c2cccc([N+](=O)[O-])c2)cc(OC)c1OC | > 10 µM | > 10 µM | > 10 µM | > 10 µM | > 10 µM | > 10 µM | – | – |
| COc1cc(-n2ncnc2-c2cccc(Cl)c2)cc(OC)c1OC | > 10 µM | > 10 µM | > 10 µM | > 10 µM | > 10 µM | > 10 µM | – | – |
| CCOc1cccc(-c2ncnn2-c2cc(OC)c(OC)c(OC)c2)c1 | > 10 µM | > 10 µM | > 10 µM | > 10 µM | > 10 µM | > 10 µM | – | – |
| COc1cc(-n2ncnc2-c2ccc(Cl)c(Cl)c2)cc(OC)c1OC | > 10 µM | > 10 µM | > 10 µM | > 10 µM | > 10 µM | > 10 µM | – | – |
| COc1cc(-c2ncnn2-c2ccc([N+](=O)[O-])cc2)cc(OC)c1OC | > 10 µM | > 10 µM | > 10 µM | > 10 µM | > 10 µM | > 10 µM | – | – |
| COc1cc(-n2ncnc2-c2ccc(Cl)cc2)cc(OC)c1OC | > 10 µM | > 10 µM | > 10 µM | > 10 µM | > 10 µM | > 10 µM | – | – |
| COc1cc(-n2ncnc2-c2ccc(C)cc2)cc(OC)c1OC | 0.25 µM | 1.1 µM | 0.09 µM | 0.3 µM | > 10 µM | 0.54 µM | 33% | 3.9 µM |
| COc1cc(-c2ncnn2-c2ccc(Cl)cc2Cl)cc(OC)c1OC | > 10 µM | > 10 µM | > 10 µM | > 10 µM | > 10 µM | > 10 µM | – | – |
| COc1ccccc1-c1ncnn1-c1cc(OC)c(OC)c(OC)c1 | > 10 µM | > 10 µM | > 10 µM | > 10 µM | > 10 µM | > 10 µM | – | – |
| COc1cc(-n2ncnc2-c2ccc(OC(F)(F)F)cc2)cc(OC)c1OC | > 10 µM | > 10 µM | > 10 µM | > 10 µM | > 10 µM | > 10 µM | – | – |
| COc1cc(-n2ncnc2-c2ccccc2)cc(OC)c1OC | > 10 µM | > 10 µM | > 10 µM | > 10 µM | > 10 µM | > 10 µM | – | – |
| COc1cc(-n2ncnc2-c2ccc(SC)cc2)cc(OC)c1OC | 0.15 µM | 0.8 µM | 0.5 µM | 0.05 µM | 0.34 µM | 0.39 µM | 38% | 3.6 µM |
| COc1cc(-c2ncnn2-c2cccc(N)c2)cc(OC)c1OC | > 10 µM | > 10 µM | > 10 µM | > 10 µM | > 10 µM | > 10 µM | – | – |
| COc1cc(-c2ncnn2-c2ccc(F)cc2)cc(OC)c1OC | > 10 µM | > 10 µM | > 10 µM | > 10 µM | > 10 µM | > 10 µM | – | – |
| CCOc1ccccc1-c1ncnn1-c1cc(OC)c(OC)c(OC)c1 | > 10 µM | > 10 µM | > 10 µM | > 10 µM | > 10 µM | > 10 µM | – | – |
| COc1ccc(-n2ncnc2-c2cc(OC)c(OC)c(OC)c2)cc1 | > 10 µM | > 10 µM | 6.2 µM | 0.093 µM | 3.6 µM | 7.4 µM | – | 16 µM |
| COc1cc(-n2ncnc2-c2ccc(F)cc2)cc(OC)c1OC | > 10 µM | > 10 µM | > 10 µM | > 10 µM | > 10 µM | > 10 µM | – | – |
| COc1cc(-n2ncnc2-c2ccc(OC(C)C)cc2)cc(OC)c1OC | 0.6 µM | > 10 µM | 0.7 µM | 0.65 µM | 0.8 µM | 0.61 µM | 37% | 5.1 µM |
| COc1cccc(-c2ncnn2-c2cc(OC)c(OC)c(OC)c2)c1 | > 10 µM | > 10 µM | > 10 µM | > 10 µM | > 10 µM | > 10 µM | – | – |
| COc1cc(-c2ncnn2-c2ccc(N)cc2)cc(OC)c1OC | > 10 µM | > 10 µM | > 10 µM | > 10 µM | > 10 µM | > 10 µM | – | – |
| COc1cc(-c2ncnn2-c2ccc(Cl)c(Cl)c2)cc(OC)c1OC | > 10 µM | > 10 µM | > 10 µM | > 10 µM | > 10 µM | > 10 µM | – | – |
| COc1cc(-c2ncnn2-c2cccc(F)c2)cc(OC)c1OC | > 10 µM | > 10 µM | > 10 µM | > 10 µM | > 10 µM | > 10 µM | – | – |
| COc1cc(-c2ncnn2-c2ccccc2)cc(OC)c1OC | > 10 µM | > 10 µM | > 10 µM | > 10 µM | > 10 µM | > 10 µM | – | – |
| COc1cc(-c2ncnn2-c2ccc(Cl)cc2)cc(OC)c1OC | > 10 µM | > 10 µM | > 10 µM | > 10 µM | > 10 µM | > 10 µM | – | – |
| COc1ccc(-c2ncnn2-c2cc(OC)c(OC)c(OC)c2)cc1 | 0.28 µM | 0.52 µM | 0.12 µM | 0.05 µM | 0.95 µM | 0.36 µM | 55% | 2.3 µM |
| COc1cc(-c2ncnn2-c2cccc([N+](=O)[O-])c2)cc(OC)c1OC | > 10 µM | > 10 µM | > 10 µM | > 10 µM | > 10 µM | > 10 µM | – | – |
